# rCAG RNA binder – r(CAG) repeat RNA binding; TO-PRO-1 dye displacement fluorescence; inhibition, % at 3 µM; hit rate 1.3% among 370,000;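 active = inhibition above the plate cutoff, the mean of all test compounds on that plate plus 3 SD, cut at about 35% in these data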;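 note: 0% = DMSO alone and 100% = 100 µM mitoxantrone as full dye displacement; higher means more dye released from RNA so lower well fluorescence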
# NadD block – NadD (S. aureus) enzyme inhibition | hit rate 0.78% among 360,000 | purified NadD enzyme, colorimetric absorbance read-out | AID 602399 | inhibition, % at 20 µM; in the data active = inhibition above about 26%
# ABHD5-PLIN5 inh – inhibitors of human ABHD5-perilipin-5 interaction; hit rate 0.78% among 360,000; Split G. princeps luciferase complementation, luminescence, 4 h; AID 602281; inhibition, % at 4 µM;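 active = inhibition above the mean inhibition across every tested compound plus 3 SD, cut at about 22% in these data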;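 note: 0% = DMSO only wells and the 100% control is not disclosed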
# Target sequence (Q00G26 whole entry, looked up): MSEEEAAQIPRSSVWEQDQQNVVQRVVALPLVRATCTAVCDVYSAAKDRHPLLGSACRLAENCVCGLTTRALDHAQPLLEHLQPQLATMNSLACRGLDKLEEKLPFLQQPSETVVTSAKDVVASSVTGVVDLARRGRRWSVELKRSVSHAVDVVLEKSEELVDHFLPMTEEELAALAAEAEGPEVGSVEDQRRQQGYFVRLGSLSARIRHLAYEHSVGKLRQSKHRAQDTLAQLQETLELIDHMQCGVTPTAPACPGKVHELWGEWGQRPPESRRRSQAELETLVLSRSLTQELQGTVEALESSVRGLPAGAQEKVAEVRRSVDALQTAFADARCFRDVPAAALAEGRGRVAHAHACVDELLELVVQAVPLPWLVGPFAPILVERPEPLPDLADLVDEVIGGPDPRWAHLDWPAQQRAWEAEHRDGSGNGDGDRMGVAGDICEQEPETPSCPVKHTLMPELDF
# Target sequence (Q8WTS1 whole entry, looked up): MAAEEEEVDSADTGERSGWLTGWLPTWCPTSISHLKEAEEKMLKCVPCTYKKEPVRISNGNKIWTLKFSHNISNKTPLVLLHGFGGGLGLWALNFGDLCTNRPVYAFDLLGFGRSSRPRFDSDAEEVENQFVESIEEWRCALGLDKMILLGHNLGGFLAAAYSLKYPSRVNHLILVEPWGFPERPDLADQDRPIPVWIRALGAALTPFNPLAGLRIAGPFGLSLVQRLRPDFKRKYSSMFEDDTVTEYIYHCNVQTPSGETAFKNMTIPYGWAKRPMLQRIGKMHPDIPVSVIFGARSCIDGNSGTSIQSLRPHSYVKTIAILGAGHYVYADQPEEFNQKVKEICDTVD
# HCV core dimer – blocks dimerization of HCV core protein. TR-FRET GST/Flag-core106 dimerization, 1536-well. inhibition, % at 5 µM. hit rate 0.33% among 300,000. AID 1899;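 active = inhibition above the mean of all tested compounds plus 3 SD, set per screening campaign, cut at about 45% in these data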
#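 Test system: GST/Flag-tagged HCV core106 proteins; Medium: KF-containing HEPES buffer, pH 7.45, DTT, CHAPS, BSA; Times: compound-protein-antibody incubation 4 h at 22.5 °C; Detection: TR-FRET 671 and 617 nm emission; Benchmarks: wells lacking GST-core106 and wells with excess unlabelled core106.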
# ABHD5-PLIN5 conf – confirmation of human ABHD5-PLIN5 interaction inhibitors; shares compounds with ABHD5-PLIN5 inh; biochemical ABHD5-PLIN5 interaction, luminescence; inhibition, % at 4 µM; hit rate 67% among 2,200; in the data active = inhibition above about 23%;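 note: 0% = DMSO vehicle wells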
# HNF4 counter – active in HNF4 split-luciferase counter-screen for ABHD5-PLIN5 inhibitors; shares compounds with ABHD5-PLIN5 inh; HNF4 dimerization, luminescence, biochemical; inhibition, % at 4 µM; hit rate 77% among 2,200;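 active = mean inhibition across replicate wells exceeding the computed hit threshold, cut at about 13% in these data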;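 note: light from luciferase halves that rejoin when HNF4 fusion proteins dimerize; 0% = DMSO only wells and the 100% control is not given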
# Starred values were filed as active, the others as inactive; . = not tested or not shown. Only some compounds are listed: those with a hit (about 2.6% of all), similar ones and a draw of the others.
SMILES,rCAG RNA binder,NadD block,ABHD5-PLIN5 inh,HCV core dimer,ABHD5-PLIN5 conf,HNF4 counter
C#CCOCCOCCOCCNc1nc(N2CCN(C(=O)CCCCCCCCCCNC(=O)[C@H](CCCCN)n3cc(C)nn3)CC2)nc(N2CCN(C(=O)CCCCCCCCCCNC(=O)[C@H](CCCN=C(N)N)n3cc(C[C@@H](C)CC)nn3)CC2)n1,.,.,.,-13.9,.,.
Cc1cc(C)c2sc(N(CCCN(C)C)C(=O)c3ccc(Br)s3)nc2c1,8.0,-5.7,23.3*,7.1,16.7,8.9
CCCNC(=O)c1cc2c(c(-c3cccc(-c4ccccc4F)c3)n1)[C@@H](CCO)N(C(=O)CC1CC1)C2,7.0,-11.4,17.9,.,.,.
CCCCCc1cc(=O)oc2c(C(CCN3CCCCC3)c3ccc(OC)cc3)c(OC)cc(OC)c12 (centres undefined),6.8,4.1,26.4*,-0.6,6.5,6.5
CCOc1ccc(S(=O)(=O)Nc2ccccc2C(=O)NCc2ccco2)cc1,20.6,-4.6,-3.1,13.9,.,.
Cc1[nH]c2ccccc2c1/C=C/c1nc2ccccc2c(=O)n1-c1cccc([N+](=O)[O-])c1,10.5,23.2,2.6,42.2,.,.
CCOc1ccc(NC(=O)CSc2nnc(-c3n[nH]c4c3CCC4)n2N)cc1,-0.1,.,.,.,.,.
CCC[C@@H](CN1CCC[C@H]1CN1C(N)=NC[C@@H]1Cc1ccccc1)N1C[C@@H](Cc2ccccc2)N(CCc2ccc(Cl)c(Cl)c2)C1=N,15.2,11.9,28.6*,.,11.5,-2.0
CCC(=O)OC1(C)C(=O)C=C2C=C(C3CC3)OC=C2C1=O (centres undefined),10.4,5.4,4.8,-14.1,.,.
CSc1ccc(/C=C/C(=O)c2ccc(NC(C)=O)cc2)cc1,9.2,-8.4,25.4*,1.9,51.6*,40.7*
COC(=O)C[C@@H]1CC[C@H]2[C@@H](COc3ccc(NC(=O)c4cc(C)on4)cc3C(=O)N2C)O1,-0.9,.,.,.,.,.
Cc1ccc2cccnc2c1NC(=S)NC(=O)c1ccccc1,2.9,9.8,35.5*,2.7,14.5,31.6*
CC(=O)N1CCc2nc3ccccc3cc21,3.8,-0.1,-6.1,.,.,.
O=C(c1ccccc1Cl)N1CCSCCS1(=O)=O,-1.0,.,.,.,.,.
COc1ccc(C(=O)/C=C/c2ccc(OC)c(O)c2)c(F)c1,4.3,-3.3,29.4*,4.8,55.4*,49.7*
COC(=O)[C@]12C[C@H](CC(=O)N3CCOCC3)C(=O)N(Cc3ccc4c(c3)OCO4)C1=C[C@H](C(C)(C)C)O[C@@H]2C,-0.7,.,.,.,.,.
CCCCOCC1CN(Cc2ccccc2OC)S(=O)(=O)c2cc(Cl)ccc2O1 (centres undefined),3.3,.,.,.,.,.
O=C(OCC(=O)N1N=C(c2ccc(Cl)cc2)CC1c1ccco1)c1cncc(Br)c1 (centres undefined),25.6,23.5,35.2*,.,76.2*,88.6*
COc1ccc(-c2csc(NC(=O)C3=NN(c4ccccc4)C(=O)CC3)n2)cc1,2.8,7.5,2.0,12.3,.,.
Cc1ccc(C(=O)Nc2ccccc2C(=O)N2CCCCC2C)cc1 (centres undefined),-5.2,-1.4,106.5*,-27.2,-1.1,5.3
O=C1Nc2ccccc2N(O)N1c1ccc(Cl)cc1,0.1,5.7,1.5,-3.0,.,.
C=CCN(CC=C)Cc1c(O)ccc2c1oc(=O)c1ccccc12,7.5,9.9,68.0*,4.2,14.3,16.7*
N#CCc1c(C#N)c(N)nc(N2CCN(C=O)CC2)c1C#N,5.2,6.9,23.2*,-1.9,1.1,11.4
Cc1nnnn1/C(=C\c1ccccc1)C(=O)OCC(=O)N(C)C1CCS(=O)(=O)C1 (centres undefined),.,7.3,12.0,-0.1,.,.
COc1cc(C(CCN2CCCC(C)C2)c2c(OC)cc(OC)c3c(-c4ccccc4)cc(=O)oc23)cc(OC)c1OC (centres undefined),.,-0.1,27.1*,-19.4,8.8,6.7
CC(COc1cccc(Br)c1)CN1CCC(C(O)(c2ccccc2)c2ccccc2)CC1 (centres undefined),3.2,.,.,.,.,.
COc1ccc(OC)c(/C=c2\sc3nc(-c4cccs4)nn3c2=O)c1,7.6,4.9,0.2,4.2,.,.
O=C(Nc1ccc2c(c1)OCCO2)c1cc(F)c(F)cc1Cl,-2.4,-5.2,24.0*,-8.5,2.5,-0.7
CCn1cnc2c1c(=O)n(CC(=O)Nc1cc(C)on1)c(=O)n2Cc1ccccc1,1.2,4.1,-4.6,8.9,.,.
O=C(c1ccc(N2CCCCC2)c([N+](=O)[O-])c1)N1CCOCC1,-2.5,4.1,0.3,-2.9,.,.

# Screening results: PubChem, several laboratories
